Measured values from different studies.
Protocols differ between the studies behind these lines.
Target: Testis-specific serine/threonine-protein kinase 1 (TSSK1B, Homo sapiens, UniProt Q9BXA7)
One construct used (Q9BXA7 1-367): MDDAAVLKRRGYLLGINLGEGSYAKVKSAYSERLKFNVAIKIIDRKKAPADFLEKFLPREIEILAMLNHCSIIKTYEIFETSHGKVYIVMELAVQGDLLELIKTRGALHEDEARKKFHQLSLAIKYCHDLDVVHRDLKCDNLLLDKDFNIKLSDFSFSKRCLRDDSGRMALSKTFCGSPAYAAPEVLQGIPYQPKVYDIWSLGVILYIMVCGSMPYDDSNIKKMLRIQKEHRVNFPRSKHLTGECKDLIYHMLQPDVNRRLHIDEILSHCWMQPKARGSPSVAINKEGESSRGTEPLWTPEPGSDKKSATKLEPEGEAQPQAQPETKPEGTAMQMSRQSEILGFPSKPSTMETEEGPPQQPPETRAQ

`Cc1cc(NC(=O)c2cccc3cc(-c4cccc5[nH]nc(N)c45)ccc23)ccc1F` gave an activity vs control of 86% (enzyme activity; inhibitor; 0.1 µM).
With `Cc1ccc(NC(=O)c2ccc(CN3CCN(C)CC3)cc2)cc1Nc1nc(-c2cccnc2)cs1` the remaining signal was 100% (cell-free assay; 0.5 µM).
`CN1CC(Oc2cnc(C#N)cc2-c2ccn3nc(NC(=O)C4CC4)cc3c2)C1` gave an inhibition of 9% (enzyme activity; inhibitor; 1 µM).
The remaining binding of `CC(=O)C1=C(C)N(c2cccc(C(F)(F)F)c2)C(=O)N[C@@H]1c1ccc(C#N)nc1` is reported as 100% (cell-free assay; competition with immobilised ligand; 1 µM).
With `CNC(=O)c1cc(Oc2ccc(NC(=O)Nc3ccc(Cl)c(C(F)(F)F)c3)cc2)ccn1` the inhibition was 2% (enzyme activity; inhibitor; 10 µM).
For `CNC(=O)c1ccc(Nc2ncc(C(F)(F)F)c(NCc3nccnc3N(C)S(C)(=O)=O)n2)cc1`, the remaining binding was 64% (cell-free assay; competition with immobilised ligand; 0.1 µM).
For `O=C(Nc1cnn(-c2csc(C(=O)NC3COC3)c2)c1)Nc1ccccc1Cl`, the remaining activity was 102% (enzyme activity; inhibitor; 5 µM).
For `CS(=O)(=O)N1CCCC(NC(=O)[C@H](CCC2CCCCC2)NC(=O)c2ccc(CNC(=O)c3cnc4ccccn34)cc2)C1` (some centres unmarked), the remaining binding was 94% (cell-free assay; competition with immobilised ligand; 0.1 µM).
`CC(C)(C)c1nc2c(s1)c1nc(N)ncc1c1ccc(NS(=O)(=O)c3c(F)cccc3F)c(F)c12` has a remaining activity of 88% (enzyme activity; inhibitor; radiometric; 1 µM).
`Cc1ccc(Nc2nccc(N(C)c3ccc4c(C)n(C)nc4c3)n2)cc1S(N)(=O)=O` has an inhibition of -1% (enzyme activity; inhibitor; 0.3 µM).
With `O=C(Nc1cccnn1)N1CC(C/C=C/c2cncc(Oc3ccc(C(F)(F)F)cn3)n2)C1` the remaining binding was 100% (cell-free assay; competition with immobilised ligand; 1 µM).
The remaining activity of `COc1cc(Nc2cnc(C#N)c(O[C@H](C)CN(C)C)n2)ncc1-c1cnn(C)c1` is reported as 72% (enzyme activity; inhibitor; radiometric; 1 µM).
For `CCOc1cc(-c2nncn2C)ccc1Nc1ncc2cc(C)nc(NCC(C)(C)C)c2n1`, the inhibition was under 15% (enzyme activity; inhibitor; FRET; 1 µM).
The remaining binding of `FC(F)(F)c1ccc2c(c1)nc(-c1cccnc1)n2C1CC1` is reported as 100% (cell-free assay; competition with immobilised ligand; 1 µM).
`CCN(CC)c1ccc(C2=NNC(=O)CC2C)cc1[N+](=O)[O-]` (centres unmarked) has a remaining activity of 96% (enzyme activity; inhibitor; 10 µM).
`N#Cc1ccc(Nc2ccc3[nH]c(=O)[nH]c3c2)c(Cl)c1` gave a remaining binding of 56% (cell-free assay; competition with immobilised ligand; 1 µM).
For `COc1cc2ncnc(Nc3ccc(Oc4ccccc4)c(C)c3C)c2cc1OC`, the inhibition was 4% (enzyme activity; inhibitor; 1 µM).
For `Cc1ccc(NC(=O)c2ccc(C)c(C(F)(F)F)c2)cc1C#Cc1nn(C2CCC(O)CC2)c2ncnc(N)c12` (centres unmarked), the remaining signal was 100% (cell-free assay; 10 µM).
`CCN(CC)CCNC(=O)c1c(C)[nH]c(/C=C2\C(=O)Nc3ccc(F)cc32)c1C` gave an inhibition of -1% (enzyme activity; inhibitor; 0.3 µM).
The remaining binding of `Cc1c(NC(=O)c2cc(C(N)=O)nc3cc(F)ccc23)c(C(F)(F)F)nn1Cc1ccc(C(C)(C)C)cc1` is reported as 100% (cell-free assay; competition with immobilised ligand; 1 µM).
`O=C1Nc2ccc(Cl)cc2C1=Cc1cc(Cl)c(O)c(Cl)c1` has a remaining signal of 88.2% (cell-free assay; 0.5 µM).
The inhibition of `CN(C)C1CCN(CC#Cc2nn(C3CCCC3)c3nc(NCc4ccccc4)ncc23)C1` (centres unmarked) is reported as 4% (enzyme activity; inhibitor; FRET; 0.1 µM).
With `CCCOc1ccc(OC)c(F)c1C(=O)c1ccc(C(=O)N[C@@H]2CNC[C@H]2NC(=O)c2ccc3[nH]ncc3c2)cc1` the remaining activity was 70% (enzyme activity; inhibitor; 10 µM).
